# Results taken from ChEMBL document CHEMBL3994569, “Synthesis, anti-varicella-zoster virus and anti-cytomegalovirus activity of quinazoline-2,4-diones containing isoxazolidine and phosphonate substructures” (Eur J Med Chem, 2017).
# What was measured:
# [1] = (§1) Cytotoxicity against HEL cells infected with Cytomegalovirus assessed as alteration in cell morphology by microscopic method; type: cell-based; settings: human, HEL cells infected with Cytomegalovirus
# Procedure, shortened: (§2)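 In the HEL cultures used for the antiviral assays, cell morphology was examined microscopically across varying compound concentrations. MCC is the minimum concentration causing a microscopically detectable alteration of cell morphology.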
# [2] = test system: Human alphaherpesvirus 3; assay: Antiviral activity against thymidine kinase expressing Varicella-Zoster virus OKA infected in HEL cells assessed as reduction in virus plaque formation; type: functional, cell-based, strain Oka vaccine
# Procedure, shortened: (§3)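 Confluent HEL fibroblast cultures were infected with VZV at an input of 100 PFU and incubated with varying compound concentrations. Plaques were counted once plaque formation was complete in untreated infected controls.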
# [3] = test system: Human alphaherpesvirus 3; assay: Antiviral activity against thymidine kinase deficient Varicella-Zoster virus 07-1 infected in HEL cells assessed as reduction in virus plaque formation; type: functional, cell-based; procedure, shortened: as §3
# [4] = (§4) Cytotoxicity against HEL cells infected with Varicella-Zoster virus assessed as alteration in cell morphology by microscopic method; type: cell-based; settings: human, HEL cells infected with Varicella-Zoster virus; procedure, shortened: as §2
# [5] = test system: HEL; assay: (§5) Cytotoxicity against HEL cells infected with Varicella-Zoster virus assessed as growth inhibition; type: cell-based; settings: human, hel
# [6] = test system: Cytomegalovirus; assay: Antiviral activity against Cytomegalovirus AD169 infected in HEL cells assessed as reduction in virus plaque formation; type: functional, cell-based
# Procedure, shortened: (§6)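 Confluent HEL fibroblast cultures infected with 100 PFU of HCMV and kept with varying compound concentrations. Plaques scored once plaque formation was complete in untreated infected controls.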
# [7] = test system: Cytomegalovirus; assay: Antiviral activity against Cytomegalovirus Davis infected in HEL cells assessed as reduction in virus plaque formation; type: functional, cell-based; procedure, shortened: as §6
# [8] = test system: L1210; assay: Anti-proliferative activity against mouse L1210 cells measured after 48 hrs by coulter counter method; type: ADME, cell-based
# Procedure, shortened: (§7)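 Cells at 300,000–500,000 cells/mL, combined 1:1 by volume with compound dilutions, incubated at 37 °C: L1210 for two days, CEM for three days, HeLa for four days. Cells counted by Coulter counter.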
# [9] = test system: CCRF-CEM; assay: Anti-proliferative activity against human CEM cells measured after 72 hrs by coulter counter method; type: ADME, cell-based; procedure, shortened: as §7
# [10] = test system: HeLa; assay: Anti-proliferative activity against human HeLa cells measured after 72 hrs by coulter counter method; type: ADME, cell-based
# [11] = test system: HEL; assay: Cytotoxicity against HEL cells infected with Cytomegalovirus assessed as growth inhibition; type: cell-based; settings: human
# [12] = test system: HeLa; assay: Anti-proliferative activity against human HeLa cells measured after 4 days by coulter counter method; type: ADME, cell-based; procedure, shortened: as §7
# [13] = test system: HMEC-1; assay: Anti-proliferative activity against HMEC1 cells by coulter counter method; type: ADME, cell-based, Homo sapiens
# Procedure, shortened: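 HMEC-1 cells at 300,000–500,000 cells/mL, mixed 1:1 by volume with serial dilutions of test compound, incubated at 37 °C. Cell number counted by Coulter counter.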
# [14] = test system: Human alphaherpesvirus 3; assay: Potency index, ratio of acyclovir EC50 to compound EC50 for thymidine kinase deficient Varicella-Zoster virus 07-1 infected in HEL cells assessed as reduction in virus plaque formation; type: functional
# [15] = test system: HEL; assay: as §1; type: cell-based; settings: human, hel; procedure, shortened: as §2
# [16] = test system: HEL; assay: as §4; type: cell-based; settings: human, hel; procedure, shortened: as §2
# [17] = as §5; type: cell-based; settings: human, HEL cells infected with Varicella-Zoster virus
# [18] = test system: Human alphaherpesvirus 1; assay: Antiviral activity against Herpes simplex virus 1 KOS infected in HEL cells assessed as reduction in virus-induced cytopathogenicity; type: functional, cell-based; settings: Human alphaherpesvirus 1, KOS
# Procedure, shortened: (§8)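 Confluent HEL fibroblast monolayers were infected with 100 CCID50 of virus and incubated with varying concentrations of compound. Cytopathicity was scored once it was complete in untreated infected controls.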
# [19] = test system: Human alphaherpesvirus 2; assay: Antiviral activity against Herpes simplex virus 2 G infected in HEL cells assessed as reduction in virus-induced cytopathogenicity; type: functional, cell-based; settings: Human alphaherpesvirus 2, strain G
# [20] = test system: Human alphaherpesvirus 1; assay: Antiviral activity against thymidine kinase-deficient acyclovir-resistant Herpes simplex virus 1 KOS infected in HEL cells assessed as reduction in virus-induced cytopathogenicity; type: functional, cell-based; settings: Human alphaherpesvirus 1, KOS; procedure, shortened: as §8
# [21] = test system: Human adenovirus 2; assay: Antiviral activity against Human adenovirus 2 infected in HEL cells assessed as reduction in virus-induced cytopathogenicity; type: functional, cell-based; settings: Human mastadenovirus C; procedure, shortened: as §8
# [22] = Cytotoxicity against virus infected HEL cells assessed as alteration in cell morphology by microscopic method; type: cell-based; settings: human; procedure, shortened: as §2
# [23] = Human alphaherpesvirus 3, strain Oka vaccine, HEL
# [24] = Human alphaherpesvirus 3, 07-1, HEL
# [25] = Human betaherpesvirus 5, AD169, HEL
# [26] = Human betaherpesvirus 5, Davis, HEL
Structure (SMILES),MCC [1] [µM],"EC50 [2, 23] [µM]","EC50 [3, 24] [µM]",MCC [4] [µM],CC50 [5] [µM],"EC50 [6, 25] [µM]","EC50 [7, 26] [µM]","IC50 ([8]; Mus musculus, L1210, 48 h) [µM]","IC50 ([9]; Homo sapiens, CCRF-CEM, 72 h) [µM]",CC50 [11] [µM],EC50 [7] [µM],MCC [22] [µM],also measured
CCOP(=O)(OCC)[C@@H]1C[C@@H](Cn2c(=O)n(C(=O)c3ccccc3)c(=O)c3ccccc32)ON1C,100,7.5,13.7,≥ 100,> 100,> 100,> 100,≥ 159,70,–,–,–,IC50 [10]: 96 µM
CCOP(=O)(OCC)[C@@H]1C[C@@H](Cn2ccc(=O)n(C(=O)c3ccccc3)c2=O)ON1C,100,83.6,> 100,> 100,–,> 100,> 100,> 200,> 200,–,–,–,IC50 [10]: > 200 µM
CCOP(=O)(OCC)[C@H]1C[C@@H](Cn2c(=O)n(C(=O)c3ccccc3)c(=O)c3ccccc32)ON1C,100,7.7,10.9,> 100,–,> 100,> 100,> 200,74,–,–,–,IC50 [10]: > 200 µM
CCOP(=O)(OCC)C1CC(Cn2c(=O)n(Cc3ccccc3F)c(=O)c3ccccc32)ON1Cc1ccccc1 (stereo unspecified),100,4.7,5.1,100,11.8,8.94,≥ 6.5,17,20,11.8,–,–,"IC50 ([12]; Homo sapiens, HeLa, 96 h): 17 µM; IC50 ([13]; Homo sapiens, HMEC-1): 23 µM; Ratio EC50 [14]: 10 - 14"
CCOP(=O)(OCC)[C@H]1C[C@@H](Cn2ccc(=O)n(C(=O)c3ccccc3)c2=O)ON1C,100,65.7,88.4,> 100,–,> 100,> 100,> 200,> 200,–,–,–,IC50 [10]: > 200 µM
CCOP(=O)(OCC)C1CC(Cn2c(=O)n(Cc3ccc(F)cc3)c(=O)c3ccccc32)ON1Cc1ccccc1 (mixture of isomers; cis),–,> 4,> 4,–,–,> 4,–,19,17,–,> 4,–,"MCC [15]: 20 µM; MCC [16]: 20 µM; IC50 ([12]; Homo sapiens, HeLa, 96 h): 17 µM; IC50 ([13]; Homo sapiens, HMEC-1): 27 µM"
CCOP(=O)(OCC)C1CC(Cn2c(=O)n(Cc3ccccc3)c(=O)c3ccccc32)ON1Cc1ccccc1 (mixture of isomers; cis),100,–,13.2,100,–,–,–,18,10,9,6.5,–,"EC50 [2]: 7.3 µM; CC50 [17]: 9 µM; EC50 [6]: ≥ 3 µM; IC50 ([12]; hela): 33 µM; IC50 ([13]; Homo sapiens, HMEC-1): 28 µM"
CCOP(=O)(OCC)C1CC(Cn2c(=O)n(Cc3cccc(F)c3)c(=O)c3ccccc32)ON1Cc1ccccc1 (mixture of isomers; cis),–,> 20,> 20,100,–,–,–,–,–,–,> 20,–,"MCC [15]: 20 µM; EC50 [6]: > 20 µM; IC50 ([8]; l1210): 89 µM; IC50 ([9]; ccrf-cem): 49 µM; IC50 ([12]; Homo sapiens, HeLa, 96 h): 73 µM; IC50 ([13]; hmec-1): 204 µM"
CCOP(=O)(OCC)C1CC(Cn2c(=O)n(Cc3ccc(F)cc3)c(=O)c3ccccc32)ON1Cc1ccccc1 (mixture of isomers; trans),–,–,–,–,6.6,–,–,–,–,6.6,8.94,–,MCC [15]: 100 µM; EC50 [2]: 3 µM; EC50 [3]: 3.6 µM; MCC [16]: 100 µM; EC50 [6]: ≥ 6.5 µM; IC50 ([9]; ccrf-cem): 13 µM; IC50 ([12]; hela): 18 µM; IC50 ([13]; hmec-1): 26 µM; Ratio EC50 [14]: 10 - 14
CCOP(=O)(OCC)C1CC(Cn2c(=O)n(Cc3cccc(F)c3)c(=O)c3ccccc32)ON1Cc1ccccc1 (mixture of isomers; trans),–,–,–,–,–,–,–,–,–,20.8,8.94,–,MCC [15]: 100 µM; EC50 [3]: 20 µM; EC50 [6]: 9.9 µM; IC50 ([8]; l1210): 17 µM; IC50 ([9]; ccrf-cem): 17 µM; IC50 ([12]; hela): 63 µM; IC50 ([13]; hmec-1): 28 µM
CCOP(=O)(OCC)[C@@H]1C[C@@H](Cn2c(=O)n(C(=O)c3ccc(F)cc3)c(=O)c3ccccc32)ON1C (relative stereo),100,6.9,10.7,≥ 100,14.7,> 20,> 20,> 250,–,–,–,≥ 100,EC50 [18]: 39 µM; EC50 [19]: 12 µM; EC50 [20]: 9 µM; EC50 [21]: 17.5 µM
Cc1cn([C@H]2C[C@H](F)[C@@H](CO)O2)c(=O)[nH]c1=O [ALOVUDINE],–,–,–,–,–,–,–,–,–,–,–,> 250,EC50 [21]: 10 µM
O=c1[nH]c(=O)n([C@H]2C[C@H](O)[C@@H](CO)O2)cc1/C=C/Br [BRIVUDINE],–,0.005,22.7,> 300,300,–,–,–,–,–,–,> 250,EC50 [19]: 146 µM
Nc1ccn(C[C@@H](CO)OCP(=O)(O)O)c(=O)n1 [CIDOFOVIR],> 300,–,–,–,–,1.44,0.81,–,–,> 300,–,> 250,EC50 [18]: 2 µM; EC50 [19]: 2 µM; EC50 [20]: 3.8 µM; EC50 [21]: 10 µM
Nc1nc(O)c2ncn(COC(CO)CO)c2n1 [GANCICLOVIR],> 350,–,–,–,–,14.9,6.5,–,–,> 350,–,> 100,EC50 [19]: 0.055 µM
Nc1ccn([C@H]2CC[C@@H](CO)O2)c(=O)n1 [ZALCITABINE],–,–,–,–,–,–,–,–,–,–,–,> 250,EC50 [21]: 7.2 µM
